This note sets out measurements from ChEMBL document CHEMBL1129963, “Sulfonimidamide analogs of oncolytic sulfonylureas” (J Med Chem, 1997).

Values after ≈ are worked out from the molar mass of the structure shown.

For one data set, the system named is CCRF-CEM. Kind of data set: In vitro cytotoxicity against CCRF-CEM cells. The class given is functional, cell-based. The note with it: Homo sapiens. In outline:
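CCRF-CEM cells were grown in culture for 72 h with compound. The value is the concentration that inhibited growth to 50% of control growth.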

The subject of data set [1] is Mus musculus. Kind of data set: In vivo antitumor activity against subaxillary implanted 6C3HED lymphosarcoma implanted in C3H mice at a dose of 300 mg/kg administered perorally twice daily for a period of 8 days. The class given is functional. Conditions: 192 h, route oral. In outline: (§1)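 6C3HED lymphosarcoma was carried in C3H mice. Compound was dosed at the stated route and schedule for 8 days (daily, twice daily, or days 1, 3, 5, 7) and tumor growth inhibition was scored against controls. The table value is the lowest dose giving >80% inhibition, or the highest dose tested. Deaths per group were recorded.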

The subject of data set [2] is Mus musculus. Kind of data set: In vivo antitumor activity against subaxillary implanted 6C3HED lymphosarcoma implanted in C3H mice at a dose of 150 mg/kg administered perorally twice daily for a period of 8 days. Conditions: for inhibition in vivo at 150 mg/kg: Mus musculus, 6C3HED, po, 192 h. The data set is classed as functional. The method, boiled down: as §1
Data set [3] can be described thus: % dose converted to 2-amino-5-chlorophenyl sulfate. The class given is ADME. The method, boiled down: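 Groups of two to four mice received single 100 mg/kg oral doses of each compound. Urine was pooled over 0-24 h, and the 2-amino-5-chlorophenyl sulfate excreted in 24 h per mouse was quantified as the marker of p-chloroaniline release.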
A short description of data set [4]: % dose converted to 4-(S-amino-N-{[(4-chlorophenyl)amino]carbonyl}sulfonimidoyl)benzoic acid (compound 41). The class given is ADME.
Data set [5] deals with Mus musculus. Kind of data set: In vivo antitumor activity of compound against subaxillary implanted 6C3HED lymphosarcoma implanted in C3H mice at a dose of 150 mg/kg administered intraperitoneally daily for a period of 8 days. The class given is functional. The note with it: ip, 192 h, route intraperitoneal. In outline: as §1
The subject of data set [6] is Mus musculus. Kind of data set: In vivo antitumor activity of compound against subaxillary implanted 6C3HED lymphosarcoma implanted in C3H mice at a dose of 243 mg/kg administered intraperitoneally daily for a period of 8 days. The data set is classed as functional. The note with it: ip, 192 h, route intraperitoneal. In outline: as §1
In data set [7] the test system is Mus musculus. Kind of data set: In vivo antitumor activity of compound against subaxillary implanted 6C3HED lymphosarcoma implanted in C3H mice at a dose of 50 mg/kg administered perorally twice daily for a period of 8 days. The class given is functional. The note with it: 192 h, route oral. In outline:
as §1

The subject of data set [8] is Mus musculus. Kind of data set: In vivo antitumor activity against subaxillary implanted 6C3HED lymphosarcoma implanted in C3H mice at a dose of 300 mg/kg administered perorally daily for a period of 8 days. The data set is classed as functional. The note with it: 192 h, route oral. In outline: as §1
For data set [9], the system named is Mus musculus. Kind of data set: In vivo antitumor activity of compound against subaxillary implanted 6C3HED lymphosarcoma implanted in C3H mice at a dose of 75 mg/kg administered perorally twice daily for a period of 8 days. The class given is functional. The note with it: 192 h, route oral. The method, boiled down: as §1
The subject of data set [10] is Mus musculus. Kind of data set: In vivo antitumor activity of compound against subaxillary implanted 6C3HED lymphosarcoma implanted in C3H mice at a dose of 200 mg/kg administered perorally twice daily for a period of 8 days. The class given is functional. The note with it: 192 h, route oral. The method, boiled down:
as §1

With `Cc1ccc([S+](N)([O-])=NC(=O)Nc2ccc(C(F)(F)F)cc2)cc1` (centres undefined), in the data set on CCRF-CEM, the IC50 was > 20 µg/mL.

Turning to `Cc1ccc([S+]([O-])(=NC(=O)Nc2ccc(Cl)cc2)NCc2ccccc2)cc1` (centres undefined), the concentration for half-maximal inhibition (IC50) in the data set on CCRF-CEM was determined as 8.7 µg/mL (≈ 21 µM). Also, the inhibition in vivo at 300 mg/kg with Mus musculus [1] worked out at 87%.

For the compound `Cc1ccc([S+](N)([O-])=NC(=O)N(C)c2ccc(Cl)cc2)cc1` (centres undefined), the IC50 in the data set with CCRF-CEM was > 20 µg/mL. The compound further came in with an inhibition in vivo at 150 mg/kg in the data set on Mus musculus [2] of 83%.

Regarding `Cc1ccc([S+](N)([O-])=NC(=O)Nc2ccc(Cl)cc2)cc1` (stereo in doubt; 16(+)), the Dose converted is < 0.3% in [3] and 17% in data set [4]. In the data set on Mus musculus [2] (route oral, 150 mg/kg), this compound had an Inhibition of 5%.

Take `N[S+]([O-])(=NC(=O)Nc1ccc(Cl)cc1)c1ccc(C=O)cc1` (centres undefined): in the data set with CCRF-CEM, the IC50 stood at 5.6 µg/mL (≈ 16.6 µM). Testing at 150 mg/kg with Mus musculus [5] gave an inhibition in vivo of 80%.

In the data set on Mus musculus [6], `N[S+]([O-])(=NC(=O)Nc1ccc(Cl)cc1)c1ccc(C(=O)O)cc1` (centres undefined) registered an inhibition in vivo at 243 mg/kg of 0%.

For `Cc1ccc([S+](N)([O-])=NC(=O)Nc2ccc(Br)cc2)cc1` (centres undefined), the IC50 in the data set on CCRF-CEM was > 20 µg/mL. This compound also registered an inhibition in vivo at 150 mg/kg in the data set with Mus musculus [2] of 100%.

In the case of `CC(=O)N[S+]([O-])(=NC(=O)Nc1ccc(Cl)cc1)c1ccc(C)cc1` (centres undefined), the IC50 in the data set with CCRF-CEM was > 20 µg/mL. In the data set with Mus musculus [1], this compound came in with an inhibition in vivo at 300 mg/kg of 84%.

As to `Cc1ccc([S+](N)([O-])=NC(=O)Nc2ccc(F)cc2)cc1` (centres undefined), in the data set on CCRF-CEM, the 50% inhibitory concentration (IC50) was > 20 µg/mL. Further, 300 mg/kg produced 0% inhibition in vivo with Mus musculus [1].

Turning to `CC(=O)OCc1ccc([S+](N)([O-])=NC(=O)Nc2ccc(Cl)cc2)cc1` (centres undefined), in the data set with CCRF-CEM, the IC50 was > 20 µg/mL. In addition, in the data set with Mus musculus [7], 50 mg/kg produced 87% inhibition in vivo.

For `CN[S+]([O-])(=NC(=O)N(C)c1ccc(Cl)cc1)c1ccc(C)cc1` (centres undefined), in the data set on CCRF-CEM, the IC50 is > 20 µg/mL. The compound also showed an inhibition in vivo at 150 mg/kg in the data set on Mus musculus [2] of 91%.

With `Cc1ccc([S+]([O-])(=NC(=O)Nc2ccc(Cl)cc2)NCCO)cc1` (centres undefined), the IC50 in the data set on CCRF-CEM is > 20 µg/mL. For the same compound, the inhibition in vivo at 300 mg/kg in the data set with Mus musculus [8] amounted to 60%.

The compound `Cc1ccc([S+]([O-])(=NC(=O)Nc2ccc(Cl)cc2)NCCc2ccccc2)cc1` (centres undefined) registered an IC50 with CCRF-CEM of 5.3 µg/mL (≈ 12.4 µM). Besides, the inhibition in vivo at 300 mg/kg with Mus musculus [1] was determined as 48%.

As for `CCCCN[S+]([O-])(=NC(=O)Nc1ccc(Cl)cc1)c1ccc(C)cc1` (centres undefined), in the data set on CCRF-CEM, the IC50 was 0.4 µg/mL (≈ 1.05 µM). Besides, the inhibition in vivo at 150 mg/kg in the data set with Mus musculus [2] was found to be 88%.

Turning to `COC(=O)c1ccc([S+](N)([O-])=NC(=O)Nc2ccc(Cl)cc2)cc1` (centres undefined), in the data set with CCRF-CEM, the IC50 was > 20 µg/mL. This compound also displayed an inhibition in vivo at 300 mg/kg with Mus musculus [1] of 0%.

As for `CC(=O)N(C)[S+]([O-])(=NC(=O)Nc1ccc(Cl)cc1)c1ccc(C)cc1` (centres undefined), in the data set with CCRF-CEM, the IC50 was determined as 9.6 µg/mL (≈ 25.3 µM). The same compound showed an inhibition in vivo at 150 mg/kg with Mus musculus [2] of 98%.

In the case of `Cc1ccc([S+](N)([O-])=NC(=O)Nc2ccc(OCc3ccccc3)cc2)cc1` (centres undefined), in the data set with CCRF-CEM, the IC50 was > 20 µg/mL. Also, in the data set with Mus musculus [1], the inhibition in vivo at 300 mg/kg worked out at 5%.

Take `N[S+]([O-])(=NC(=O)Nc1ccc(Cl)cc1)c1ccc(Cl)cc1` (centres undefined): the IC50 in the data set with CCRF-CEM was found to be 12.3 µg/mL (≈ 35.7 µM). Further, in the data set on Mus musculus [7], at 50 mg/kg the inhibition in vivo was 80%.

Compound `C=CCN[S+]([O-])(=NC(=O)Nc1ccc(Cl)cc1)c1ccc(C)cc1` (centres undefined) had an IC50 in the data set on CCRF-CEM of 10 µg/mL (≈ 27.5 µM). The same compound displayed an inhibition in vivo at 300 mg/kg with Mus musculus [1] of 45%.

For `Cc1ccc([S+]([O-])(=NC(=O)Nc2ccc(Cl)cc2)N(C)C)cc1` (centres undefined), the IC50 with CCRF-CEM is > 20 µg/mL. Also, the inhibition in vivo at 300 mg/kg with Mus musculus [1] was 63%.

`CCCN[S+]([O-])(=NC(=O)Nc1ccc(Cl)cc1)c1ccc(C)cc1` (centres undefined) registered an IC50 in the data set with CCRF-CEM of 10.9 µg/mL (≈ 29.8 µM). In the data set with Mus musculus [8], this compound came in with an inhibition in vivo at 300 mg/kg of 69%.

In the data set on CCRF-CEM, `Cc1ccc([S+]([O-])(=NC(=O)Nc2ccc(Cl)cc2)NC(C)C)cc1` (centres undefined) showed an IC50 of 1.4 µg/mL (≈ 3.83 µM). In the data set with Mus musculus [9], this compound displayed an inhibition in vivo at 75 mg/kg of 86%.

Take `CCN[S+]([O-])(=NC(=O)Nc1ccc(Cl)cc1)c1ccc(C)cc1` (centres undefined): the IC50 in the data set on CCRF-CEM was 13.8 µg/mL (≈ 39.2 µM). Also, testing at 150 mg/kg in the data set with Mus musculus [2] gave an inhibition in vivo of 87%.

`N[S+]([O-])(=NC(=O)Nc1ccc(Cl)cc1)c1ccc(CO)cc1` (centres undefined): in the data set on CCRF-CEM, the IC50 is > 20 µg/mL. The inhibition in vivo at 75 mg/kg in the data set on Mus musculus [9] worked out at 99%.

As to `Cc1cc(C)cc([S+](N)([O-])=NC(=O)Nc2ccc(Cl)cc2)c1` (centres undefined), 20 µg/mL (≈ 59.2 µM) corresponded to half-maximal inhibition in the data set with CCRF-CEM (IC50). The compound also returned an inhibition in vivo at 200 mg/kg with Mus musculus [10] of 77%.
